Source: paper PMC4643417 (Leukemia & lymphoma, 2015)
Each block holds one molecule with its values, some of them ahead of it.

How the values were obtained:
[1] = tested on: BCL2; settings: statement in discussion; cited from earlier work
[2] = tested on: BCLXL; settings: statement in discussion; cited from earlier work
[3] = tested on: patients with previously untreated CLL; set-up: species or system human; settings: in vivo
[4] = tested on: patients with CLL, BCL2 protein low or high subgroups; assay: Association of baseline BCL2 protein expression; type: in vivo, human; settings: arm A (n = 24) / arms B + C pooled (n = 31)
In short: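 Baseline bone marrow aspirates (optional consent), fresh: intracellular BCL2 staining by flow cytometry at a central lab within 72 h of collection, gated on CD19/CD5-positive CLL cells. Low/high subgroups split at median expression. Rituximab 375 mg/m2 week 1, then 500 mg/m2 weekly weeks 2–8, ± oral navitoclax (100 mg/day lead-in, then 250 mg/day). Odds ratios of objective response by logistic regression.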

[5] = tested on: patients with previously untreated CLL; assay: Phase 2 randomized three-arm trial: investigator-assessed best response; type: in vivo, human
In short: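 Open-label multicenter trial, randomized 1:1:1 and stratified by Binet stage and del(17p)/del(11q) (interphase FISH on marrow aspirates). Rituximab 375 mg/m2 week 1, then 500 mg/m2 weekly weeks 2–8, alone or with oral navitoclax (100 mg daily lead-in week, then 250 mg daily for 12 weeks). Investigator response by updated iwCLL at week 12, then every 12 weeks. ORR (CR+PR) with 95% CI; PFS by Kaplan–Meier.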

[6] = in vivo
[7] = Navitoclax plasma pharmacokinetics; type: in vivo, human; settings: for AUC / Cmax / Tmax: human, plasma, po
[8] = tested on: patients with relapsed/refractory CLL; settings: phase 1 study, single-agent navitoclax; cited from earlier work
[9] = ITT population, arm A (n = 40) / arm B (n = 38; navitoclax 12 weeks)
[10] = patients with del(17p), arm A (n = 11) / arm B (n = 12; navitoclax 12 weeks)

Molecule: CC1(C)CCC(CN2CCN(c3ccc(C(=O)NS(=O)(=O)c4ccc(NCC5CCOCC5)c([N+](=O)[O-])c4)c(Oc4cnc5[nH]ccc5c4)c3)CC2)=C(c2ccc(Cl)cc2)C1 [ABT-199]
Affinity for BCL2 [1]: very high affinity
BCLXL inhibition [2]: effectively no BCLXL inhibition

Molecule: rituximab
Anemia/worsening of anemia [3]: 2 (5) n (%)
Any AEs [3]: 33 (87) n (%)
Any SAEs [3]: 5 (13) n (%)
Asthenia [3]: 0 (0) n (%)
Chills [3]: 0 (0) n (%)
Diarrhea [3]: 0 (0) n (%)
GI and abdominal pain [3]: 0 (0) n (%)
Grade 5 AEs [3]: 3%
Hyperbilirubinemia [3]: 0 (0) n (%)
Leukopenia [3]: 1 (3) n (%)
Liver enzyme increase [3]: 0 (0) n (%)
Neutropenia [3]: 3 (8) n (%)
Patients who withdrew from study due to AEs [3]: 0 [0%] n [%]
Respiratory tract infection [3]: 3 (8) n (%)
Thrombocytopenia [3]: 0 (0) n (%)
Vascular hypertensive disorders (hypertension) [3]: 0 (0) n (%)
Best response PR [4]: 6 (43%) n (%)
Best response SD or PD [4]: 8 (57%) n (%)
Best response: Missing [5, 9]: 3 (8) n (%)
Complete response (CR) [5, 9]: 0 (0) n (%)
Partial response (PR) [5, 9]: 14 (35) n (%)
Progressive disease [5, 9]: 2 (5) n (%)
Stable disease [5, 9]: 21 (53) n (%)
Overall response rate (complete [CR] and partial [PR]), investigator-assessed ([5]; arm A / arm B (navitoclax daily for 12 weeks)): 35%
Best response: Missing [5, 10]: 0 (0) n (%)
Complete response (CR) [5, 10]: 0 (0) n (%)
Partial response (PR) [5, 10]: 2 (18) n (%)
Progressive disease [5, 10]: 1 (9) n (%)
Stable disease [5, 10]: 8 (73) n (%)
Effect of navitoclax on the PK of rituximab [6]: does not affect the PK of rituximab
Week 8 rituximab concentration, post-infusion [6]: 576 ± 264 (n = 33) μg/mL
Week 8 rituximab concentration, pre-infusion [6]: 296 ± 175 (n = 33) μg/mL

Discontinuation of navitoclax due to hyperbilirubinemia ([3]; human): 1 n
Discontinuation of navitoclax due to neutropenia ([3]; human): 1 n
Discontinuation of navitoclax due to pain ([3]; human): 1 n
Discontinuation of navitoclax due to reaction to the infusion of rituximab ([3]; human): 1 n
Discontinuation of navitoclax due to serum sickness ([3]; human): 1 n
Discontinuation of navitoclax due to thrombocytopenia ([3]; human): 1 n
Time of maximum navitoclax concentration (Cmax) after oral administration [7]: approximately 6 h
AUC ([7]; 100 mg): 10500 ± 4100 ng·h/mL
Cmax ([7]; 100 mg): 2300 ± 900 ng/mL
Tmax ([7]; 100 mg): 6 h
AUC ([7]; 250 mg): 61200 ± 31200 ng·h/mL
Cmax ([7]; 250 mg): 3700 ± 2000 ng/mL
Tmax ([7]; 250 mg): 6.1 h
Molecule: CC1(C)CCC(c2ccc(Cl)cc2)=C(CN2CCN(c3ccc(C(=O)NS(=O)(=O)c4ccc(N[C@H](CCN5CCOCC5)CSc5ccccc5)c(S(=O)(=O)C(F)(F)F)c4)cc3)CC2)C1 [navitoclax]
Patients who discontinued navitoclax due to an AE, total ([3]; human): 12 patients
Incidence of SAEs compared to patients treated with rituximab alone [3]: not increased
Reports of bleeding [3]: a single AE of self-limited epistaxis
Overall response rate (ORR) [8]: 35%
